The structures appear in SMILES notation.

Results on 18 compounds are retold here after ChEMBL document CHEMBL2380206, “Discovery of potent, selective chymase inhibitors via fragment linking strategies” (J Med Chem, 2013).

The species entered for one data set is Homo sapiens. Briefly: Selectivity ratio of IC50 for human cathepsin G to IC50 for recombinant human chymase. The gist of the method: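 Both IC50s from the same fluorogenic rhodamine 110 bis(Suc-Ala-Ala-Pro-Phe-amide) assay, 1 h at 28 °C/80% humidity, ex 485 / em 530 nm, with 0.01% CHAPS, 100 μM TCEP and 1% DMSO. Chymase: 500 pM recombinant human enzyme, 100 nM substrate, 20 mM Tris-HCl pH 8.0, 50 mM NaCl. Cathepsin G: 4 nM enzyme, 300 nM substrate, PBS plus 10 mM HEPES pH 7.4.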
With `Cc1cccc2scc(Cn3c(SCCCC(=O)O)nc4ccccc43)c12`, the Ratio IC50 amounted to 10.

The target in the next data set is T1, Cathepsin G (Homo sapiens, UniProt P08311).
T1 sequence (P08311 whole entry): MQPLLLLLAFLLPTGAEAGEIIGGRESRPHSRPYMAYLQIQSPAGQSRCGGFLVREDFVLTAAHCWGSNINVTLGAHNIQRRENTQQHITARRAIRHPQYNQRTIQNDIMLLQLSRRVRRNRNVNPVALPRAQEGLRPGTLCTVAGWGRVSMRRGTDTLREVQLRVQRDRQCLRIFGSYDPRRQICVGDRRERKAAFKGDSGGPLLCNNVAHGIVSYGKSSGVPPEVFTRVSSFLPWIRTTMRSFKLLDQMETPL
Briefly: Inhibition of human cathepsin G using bis(succinoyl-L-alanyl-L-prolyl-L-phenylalanylamide) as substrate after 1 hr by fluorescence assay.
Consider `CCCC(CC(=O)O)n1c(=O)n(Cc2cc(Br)cc3c2CC(=O)N3)c2ccccc21` (stereo not given), for which the IC50 was 5.4 µM.

`CCCC(CC(=O)O)n1c(=O)n(Cc2cccc3c2CC(=O)N3)c2ccccc21` (stereo not given) gave a concentration for half-maximal inhibition (IC50) greater than 10 µM.

The compound `O=C1Cc2ccc(Cl)cc2N1` showed an IC50 greater than 1000 µM.

In the case of `O=C(O)CCn1c(=O)n(Cc2cc(Br)cc3c2CC(=O)N3)c2ccccc21`, the IC50 was greater than 10 µM.

With `Cc1cccc2scc(Cn3c(SCCCC(=O)O)nc4ccccc43)c12`, the IC50 is 0.052 µM.

`O=C(O)CCCSc1nc2ccccc2n1Cc1cc(Cl)cc2c1CC(=O)N2` yielded an IC50 of 3.8 µM.

`O=C(O)CCn1c(=O)n(Cc2cc(Cl)cc3c2CC(=O)N3)c2ccccc21` returned an IC50 greater than 10 µM.

With `CCCC(CC(=O)O)n1c(=O)n(Cc2cc(Cl)cc3c2CC(=O)N3)c2ccccc21` (stereo not given), the half-maximal inhibitory concentration (IC50) is greater than 10 µM.

Turning to `Cc1cccc2scc(Cn3c(=O)n(CCCC(=O)O)c4ccccc43)c12`, the 50% inhibitory concentration (IC50) worked out at 1.4 µM.

For the compound `CCCC(Cn1c(=O)n(Cc2cc(Br)cc3[nH]c(=O)sc23)c2ccccc21)C(=O)O` (stereo not given), the IC50 was greater than 10 µM.

`CCCC(Cn1c(=O)n(Cc2cc(Br)cc3c2CC(=O)N3)c2ccccc21)C(=O)O` (stereo not given) gave a half-inhibitory concentration (IC50) greater than 10 µM.

The target of another data set is T2, Chymase (Homo sapiens, UniProt P23946).
T2 sequence (P23946 whole entry): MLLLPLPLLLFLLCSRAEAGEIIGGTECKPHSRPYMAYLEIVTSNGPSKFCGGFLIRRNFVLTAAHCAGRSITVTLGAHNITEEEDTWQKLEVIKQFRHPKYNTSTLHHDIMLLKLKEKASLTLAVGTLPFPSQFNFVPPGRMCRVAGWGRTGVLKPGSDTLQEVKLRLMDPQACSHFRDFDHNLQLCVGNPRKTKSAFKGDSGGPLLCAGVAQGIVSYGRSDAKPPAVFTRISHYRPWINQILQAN
Briefly: Inhibition of recombinant human chymase using bis(succinoyl-L-alanyl-L-prolyl-L-phenylalanylamide) as substrate after 1 hr by fluorescence assay.
On to `O=C1Cc2cc(Cl)ccc2N1`, for which the half-maximal inhibitory concentration (IC50) is greater than 1000 µM.

On to `O=C1Cc2ccc(Br)cc2N1`, for which the IC50 was 570 µM.

For `CN1C(=O)Cc2ccc(Cl)cc21`, the IC50 is greater than 1000 µM.

Consider `O=C1Cc2c(Cl)cccc2N1`, for which the IC50 was greater than 1000 µM.

In the case of `O=C1Cc2cccc(Cl)c2N1`, the 50% inhibitory concentration (IC50) was greater than 1000 µM.

For `O=C1NCc2ccc(Cl)cc21`, the IC50 was greater than 1000 µM.

For the compound `O=C1Cc2ccccc2N1` [OXINDOLE], the IC50 was greater than 1000 µM.

In the next data set the test system is Liver microsomes. Briefly: Metabolic stability in human liver microsomes assessed as GSH adduct formation incubated for 3 min prior to NADPH addition measured after 2 hrs by mass spectrometric analysis. For orientation: Microsomes from liver hold many membrane-bound enzymes, among them those of drug oxidation.
For the compound `CCCC(CC(=O)O)n1c(=O)n(Cc2cc(Cl)cc3c2CC(=O)N3)c2ccccc21` (stereo not given), the Stability entry is on record as “Stable”.

One may read the IC50 as the concentration needed to halve the response being measured.
